ID50 and IC50 data for 14 compounds are collected here from ChEMBL document CHEMBL3046444, “Antiproliferative activity and synthesis of 8-prenylnaringenin derivatives by demethylation of 7-O- and 4'-O-substituted isoxanthohumols” (2012).

What all share (type): functional
For one test, the system named is CCRF-CEM. Nature of the test: Antiproliferative activity against Homo sapiens (human) CCRF-CEM cells after 72 hr by MTT assay. Conditions: for IC50: read-out: ID50 (the source's name). The method, boiled down: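 Human leukemia CCRF/CEM cells seeded at 10^5/ml in RPMI 1640 with 10% FBS, penicillin/streptomycin and 2 mM L-glutamine at 37°C, 5% CO2. Compounds were added after 24 h at 0.1–100 μg/ml, with acetone or ethanol vehicle controls, and exposure ran 72 h. MTT was given for 4 h, formazan solubilized in SDS/DMF for 24 h, and read at 570 nm. Triplicates, 3–5 repeats; ID50 in μg/ml vs untreated.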

A further test relates to HT-29. Briefly: Antiproliferative activity against Homo sapiens (human) HT-29 cells after 72 hr by SRB assay. Conditions: for IC50: HT-29, 72 h, read-out: ID50 (the source's name). In a few lines: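 HT-29 colon adenocarcinoma cells were plated at 10^5/ml in RPMI 1640/Opti-MEM (1:1) with 5% FBS, antibiotics, 1 mM pyruvate and 2 mM glutamine. Test agents (0.1–100 μg/ml, solvent-matched controls) were added after 24 h and left for 72 h. Cells were TCA-fixed and stained 30 min with 0.4% SRB in 1% acetic acid, dye extracted with 10 mM Tris, OD 540 nm. Triplicates, 3–5 experiments; ID50 (μg/ml).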
On the technique in general: In SRB staining, fixed cells bind dye roughly in proportion to their protein.

For a further test, the system named is MCF7. Briefly: Antiproliferative activity against Homo sapiens (human) MCF7 cells after 72 hr by SRB assay. Conditions: for IC50: MCF7, 72 h, read-out: ID50 (the source's name). In a few lines:
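MCF-7 breast cancer cells at 10^5/ml in Eagle's medium with 10% FBS, antibiotics, 2 mM glutamine, 1.0 mM pyruvate, 1% amino acids and 0.8 mg/l insulin, 37°C, 5% CO2. After 24 h, compounds at 0.1–100 μg/ml (acetone/ethanol controls) were added for 72 h. SRB read-out: cold 50% TCA fixation, 0.4% SRB stain, Tris extraction, 540 nm. Triplicates, repeated 3–5 times; 50% proliferation inhibition dose (ID50, μg/ml).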

Converted amounts (≈) assume the structure as drawn. The source made the active and inactive calls. The calls are words filed in the database; no cut-off is given here.

For the compound `C=CCOc1ccc(C2CC(=O)c3c(O)cc(OCC=C)c(CC=C(C)C)c3O2)cc1` (configuration not stated), the ID50 entry with CCRF-CEM, in the test on HT-29 and in the test on MCF7 was “inactive” in each case.

Consider `CCCCCCCCCCCCCCCC(=O)Oc1ccc(C2CC(=O)c3c(O)cc(OC(=O)CCCCCCCCCCCCCCC)c(CC=C(C)C)c3O2)cc1` (configuration not stated), for which the ID50 entry in the test with CCRF-CEM, with HT-29 and with MCF7 was “inactive” in each case.

As to `CCCCCCCCCCCCCCCC(=O)Oc1ccc([C@@H]2CC(=O)c3c(OC)cc(OC(=O)CCCCCCCCCCCCCCC)c(CC=C(C)C)c3O2)cc1`, the ID50 entry with CCRF-CEM, in the test with HT-29 and in the test with MCF7 was “inactive” each time.

Take `CC(=O)Oc1ccc(C2CC(=O)c3c(O)cc(OC(C)=O)c(CC=C(C)C)c3O2)cc1` (configuration not stated) [7,4'-DI-O-ACETYL-8-PRENYLNARINGENIN]: the IC50 in the test with CCRF-CEM was 37 µg/mL (≈ 87.2 µM); in the test with HT-29, 36.1 µg/mL (≈ 85.1 µM); with MCF7 it was 28 µg/mL (≈ 66 µM).

For `COc1cc(OC(C)=O)c(CC=C(C)C)c2c1C(=O)C[C@@H](c1ccc(OC(C)=O)cc1)O2` [7,4'-DI-O-ACETYLISOXANTHOHUMOL], the values for the IC50 in the test with CCRF-CEM, with HT-29 and with MCF7 were 23.3 µg/mL (≈ 53.1 µM), 32.1 µg/mL (≈ 73.2 µM) and 16.9 µg/mL (≈ 38.5 µM), respectively.

On to `C=CCOc1ccc([C@@H]2CC(=O)c3c(OC)cc(OCC=C)c(CC=C(C)C)c3O2)cc1` [7,4'-DI-O-ALLYLISOXANTHOHUMOL], for which the IC50 with CCRF-CEM was determined as 2.7 µg/mL (≈ 6.21 µM); in the test on HT-29 it was 6.2 µg/mL (≈ 14.3 µM); in the test on MCF7, 5.2 µg/mL (≈ 12 µM).

As to `COc1ccc(C2CC(=O)c3c(O)cc(OC)c(CC=C(C)C)c3O2)cc1` (configuration not stated) [7,4'-DI-O-METHYL-8-PRENYLNARINGENIN], the ID50 entry in the test with CCRF-CEM and in the test with HT-29 was “inactive” each time. In the test on MCF7, the IC50 stood at 36.9 µg/mL (≈ 100 µM).

Regarding `COc1ccc([C@@H]2CC(=O)c3c(OC)cc(OC)c(CC=C(C)C)c3O2)cc1` [7,4'-DI-O-METHYLISOXANTHOHUMOL], the IC50 turned out to be 5 µg/mL (≈ 13.1 µM) in the test on CCRF-CEM, 6 µg/mL (≈ 15.7 µM) in the test on HT-29 and 6.6 µg/mL (≈ 17.3 µM) with MCF7.

Turning to `CCCCCOc1ccc([C@@H]2CC(=O)c3c(OC)cc(OCCCCC)c(CC=C(C)C)c3O2)cc1` [7,4'-DI-O-N-PENTYL-8-ISOXANTHOHUMOL], the IC50 in the test on CCRF-CEM is 4.3 µg/mL (≈ 8.69 µM); in the test on HT-29 it was 8.2 µg/mL (≈ 16.6 µM); with MCF7, 7.1 µg/mL (≈ 14.4 µM).

For the compound `CCCCCOc1cc(OC)c2c(c1CC=C(C)C)O[C@H](c1ccc(O)cc1)CC2=O` [7-O-N-PENTYLISOXANTHOHUMOL], the IC50 in the test with CCRF-CEM turned out to be 5.4 µg/mL (≈ 12.7 µM); in the test with HT-29, 6.9 µg/mL (≈ 16.3 µM); in the test on MCF7, 8.3 µg/mL (≈ 19.6 µM).

Take `CCCCCOc1cc(O)c2c(c1CC=C(C)C)OC(c1ccc(O)cc1)CC2=O` (configuration not stated) [7-O-PENTYL-8-PRENYLNARINGENIN]: the figures for the IC50 in the test on CCRF-CEM, in the test on HT-29 and in the test on MCF7 were 4.8 µg/mL (≈ 11.7 µM), 10 µg/mL (≈ 24.4 µM) and 3.9 µg/mL (≈ 9.5 µM), respectively.

Regarding `COc1cc(O)c(CC=C(C)C)c2c1C(=O)CC(c1ccc(O)cc1)O2` (configuration not stated) [ISOXANTHOHUMOL], the IC50 worked out at 18.2 µg/mL (≈ 51.4 µM) in the test with CCRF-CEM, 32.6 µg/mL (≈ 92 µM) in the test with HT-29 and 9.4 µg/mL (≈ 26.5 µM) in the test on MCF7.

As for `CC(C)=CCc1c(O)cc(O)c2c1OC(c1ccc(O)cc1)CC2=O` (configuration not stated) [SOPHORAFLAVANONE B], the IC50 in the test with CCRF-CEM stood at 24.2 µg/mL (≈ 71.1 µM); in the test on HT-29, 33.2 µg/mL (≈ 97.5 µM); in the test with MCF7 it was 19.4 µg/mL (≈ 57 µM).

For the compound `COc1cc(O)c(CC=C(C)C)c(O)c1C(=O)/C=C/c1ccc(O)cc1` [XANTHOHUMOL], the figures for the IC50 with CCRF-CEM, with HT-29 and in the test on MCF7 were 4.1 µg/mL (≈ 11.6 µM), 3.8 µg/mL (≈ 10.7 µM) and 4.7 µg/mL (≈ 13.3 µM), respectively.
